Tested on: Human alphaherpesvirus 1
Assay: Inhibitory concentration required against herpes simplex virus type-1 (HSV-1) expressed in BSC-1 cells was determined by ELISA assay
Format: functional, organism-based
Conditions: Human alphaherpesvirus 1, BSC-1
In short: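 HSV-1 KOS strain. BSC-1 cells, 10 000 per well in MEM(E) with 10% calf serum, incubated overnight at 37 °C, then drug plus virus at 100 pfu/well, quadruplicate wells, 3 days at 37 °C. Detection with HRP-conjugated rabbit anti-HSV-1 antibody and TMB substrate, stopped with H₂SO₄ after 15 min, absorbance at 450 and 570 nm. IC50 by regression vs log10 concentration; acyclovir as positive control.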

| SMILES | IC50 [µM] |
| --- | --- |
| O=Cc1c(Cl)n(C2O[C@H](CO)[C@@H](O)C2O)c2cc(Cl)c(Cl)cc12 (single isomer, unassigned) | 40 |
| CC(=O)c1c(Cl)n(C2O[C@H](CO)[C@@H](O)C2O)c2cc(Cl)c(Cl)cc12 (single isomer, unassigned) | 20 |
| OC[C@H]1OC(n2c(Cl)c(-c3ccco3)c3cc(Cl)c(Cl)cc32)C(O)[C@@H]1O (single isomer, unassigned) | 50 |
| OC[C@H]1OC(n2c(Cl)c(I)c3cc(Cl)c(Cl)cc32)C(O)[C@@H]1O (single isomer, unassigned) | 20 |
| CCC(=O)c1c(Cl)n(C2O[C@H](COC(C)=O)[C@@H](O)C2O)c2cc(Cl)c(Cl)cc12 (single isomer, unassigned) | 15 |
| CC(=O)OC[C@H]1OC(n2c(Cl)c(C(C)=O)c3cc(Cl)c(Cl)cc32)C(O)[C@@H]1O (single isomer, unassigned) | 20 |
| CCCC(=O)OC[C@H]1OC(n2c(Cl)c(C=O)c3cc(Cl)c(Cl)cc32)C(O)[C@@H]1O (single isomer, unassigned) | 9 |
| Cc1c(Cl)n(C2O[C@H](CO)[C@@H](O)C2O)c2cc(Cl)c(Cl)cc12 (single isomer, unassigned) | 70 |
| COC(=O)OC[C@H]1OC(n2c(Cl)c(C=O)c3cc(Cl)c(Cl)cc32)C(O)[C@@H]1O (single isomer, unassigned) | 15 |
| CCC(=O)OC[C@H]1OC(n2c(Cl)c(C=O)c3cc(Cl)c(Cl)cc32)C(O)[C@@H]1O (single isomer, unassigned) | 10 |

Tested on: not listed separately
Assay: Cytotoxicity against KB cells was determined by crystal violet staining and spectrophotometric quantitation of dye eluted from stained cells
Format: functional, cell-based
Conditions: not given
In short: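 KB cells seeded at 3000–5000 per well, incubated overnight at 37 °C, then exposed to compound at six to eight concentrations for 48 h at 37 °C in CO₂ (two population doublings). Fixed with 95% ethanol, stained with 0.1% crystal violet, dye eluted with acidified ethanol, read at 570 nm. IC50 by linear regression of % inhibition vs log10 concentration.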

| SMILES | IC50 [µM] |
| --- | --- |
| OC[C@H]1O[C@@H](n2c(Cl)nc3cc(Cl)c(Cl)cc32)C(O)[C@@H]1O (single isomer, unassigned) | 210 |
| O=Cc1c(Cl)n(C2O[C@H](CO)[C@@H](O)C2O)c2cc(Cl)c(Cl)cc12 (single isomer, unassigned) | 45 |
| CC(=O)c1c(Cl)n(C2O[C@H](CO)[C@@H](O)C2O)c2cc(Cl)c(Cl)cc12 (single isomer, unassigned) | 50 |
| OC[C@H]1OC(n2c(Cl)c(-c3ccco3)c3cc(Cl)c(Cl)cc32)C(O)[C@@H]1O (single isomer, unassigned) | 80 |
| OC[C@H]1OC(n2c(Cl)c(I)c3cc(Cl)c(Cl)cc32)C(O)[C@@H]1O (single isomer, unassigned) | 65 |
| CCC(=O)c1c(Cl)n(C2O[C@H](COC(C)=O)[C@@H](O)C2O)c2cc(Cl)c(Cl)cc12 (single isomer, unassigned) | 100 |
| CC(=O)OC[C@H]1OC(n2c(Cl)c(C(C)=O)c3cc(Cl)c(Cl)cc32)C(O)[C@@H]1O (single isomer, unassigned) | 40 |
| CCCC(=O)OC[C@H]1OC(n2c(Cl)c(C=O)c3cc(Cl)c(Cl)cc32)C(O)[C@@H]1O (single isomer, unassigned) | 40 |
| Cc1c(Cl)n(C2O[C@H](CO)[C@@H](O)C2O)c2cc(Cl)c(Cl)cc12 (single isomer, unassigned) | > 100 |
| COC(=O)OC[C@H]1OC(n2c(Cl)c(C=O)c3cc(Cl)c(Cl)cc32)C(O)[C@@H]1O (single isomer, unassigned) | 50 |
| CCC(=O)OC[C@H]1OC(n2c(Cl)c(C=O)c3cc(Cl)c(Cl)cc32)C(O)[C@@H]1O (single isomer, unassigned) | 50 |
| Nc1nc2c(ncn2COC(CO)CO)c(=O)[nH]1 [GANCICLOVIR] | > 100 |

Tested on: Human betaherpesvirus 5
Assay: Inhibitory concentration required against human cytomegalovirus (HCMV) expressed in HFF cells was determined by plaque reduction assay
Format: functional, organism-based
Conditions: Human betaherpesvirus 5, HFF
In short: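 HCMV Towne strain, isolate P₀. HFF monolayers infected with about 100 pfu per cm²; after adsorption, compound (diluted from 10 mg/mL DMSO stock) added at four to eight concentrations in duplicate wells. Incubated 7–10 days at 37 °C, fixed and stained with crystal violet, plaques counted microscopically. IC50 from regression of % plaque reduction vs log10 concentration; ganciclovir as positive control.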

| SMILES | IC50 [µM] |
| --- | --- |
| OC[C@H]1O[C@@H](n2c(Cl)nc3cc(Cl)c(Cl)cc32)C(O)[C@@H]1O (single isomer, unassigned) | 2.9 |
| O=Cc1c(Cl)n(C2O[C@H](CO)[C@@H](O)C2O)c2cc(Cl)c(Cl)cc12 (single isomer, unassigned) | 0.23 |
| CC(=O)c1c(Cl)n(C2O[C@H](CO)[C@@H](O)C2O)c2cc(Cl)c(Cl)cc12 (single isomer, unassigned) | 0.31 |
| OC[C@H]1OC(n2c(Cl)c(-c3ccco3)c3cc(Cl)c(Cl)cc32)C(O)[C@@H]1O (single isomer, unassigned) | 42 |
| OC[C@H]1OC(n2c(Cl)c(I)c3cc(Cl)c(Cl)cc32)C(O)[C@@H]1O (single isomer, unassigned) | 12 |
| CCC(=O)c1c(Cl)n(C2O[C@H](COC(C)=O)[C@@H](O)C2O)c2cc(Cl)c(Cl)cc12 (single isomer, unassigned) | 3.2 |
| CC(=O)OC[C@H]1OC(n2c(Cl)c(C(C)=O)c3cc(Cl)c(Cl)cc32)C(O)[C@@H]1O (single isomer, unassigned) | 0.3 |
| CCCC(=O)OC[C@H]1OC(n2c(Cl)c(C=O)c3cc(Cl)c(Cl)cc32)C(O)[C@@H]1O (single isomer, unassigned) | 0.25 |
| Cc1c(Cl)n(C2O[C@H](CO)[C@@H](O)C2O)c2cc(Cl)c(Cl)cc12 (single isomer, unassigned) | 32 |
| COC(=O)OC[C@H]1OC(n2c(Cl)c(C=O)c3cc(Cl)c(Cl)cc32)C(O)[C@@H]1O (single isomer, unassigned) | 0.2 |
| CCC(=O)OC[C@H]1OC(n2c(Cl)c(C=O)c3cc(Cl)c(Cl)cc32)C(O)[C@@H]1O (single isomer, unassigned) | 0.22 |

Tested on: HFF
Assay: Cytotoxicity produced in stationary HFF cells was determined by microscopic inspection of uninfected cells
Format: functional, cell-based
Conditions: Homo sapiens
In short: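 Uninfected stationary HFF cells inspected microscopically for cytotoxicity, scored at the time of HCMV plaque enumeration (7–10 days at 37 °C), duplicate wells. Compounds from 10 mg/mL DMSO stocks diluted in growth medium. IC50 from linear regression of % inhibition vs log10 concentration.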

| SMILES | IC50 [µM] |
| --- | --- |
| O=Cc1c(Cl)n(C2O[C@H](CO)[C@@H](O)C2O)c2cc(Cl)c(Cl)cc12 (single isomer, unassigned) | 45 |
| CC(=O)c1c(Cl)n(C2O[C@H](CO)[C@@H](O)C2O)c2cc(Cl)c(Cl)cc12 (single isomer, unassigned) | > 100 |
| OC[C@H]1OC(n2c(Cl)c(-c3ccco3)c3cc(Cl)c(Cl)cc32)C(O)[C@@H]1O (single isomer, unassigned) | 32 |
| OC[C@H]1OC(n2c(Cl)c(I)c3cc(Cl)c(Cl)cc32)C(O)[C@@H]1O (single isomer, unassigned) | 32 |
| CCC(=O)c1c(Cl)n(C2O[C@H](COC(C)=O)[C@@H](O)C2O)c2cc(Cl)c(Cl)cc12 (single isomer, unassigned) | > 100 |
| CC(=O)OC[C@H]1OC(n2c(Cl)c(C(C)=O)c3cc(Cl)c(Cl)cc32)C(O)[C@@H]1O (single isomer, unassigned) | 32 |
| CCCC(=O)OC[C@H]1OC(n2c(Cl)c(C=O)c3cc(Cl)c(Cl)cc32)C(O)[C@@H]1O (single isomer, unassigned) | 32 |
| Cc1c(Cl)n(C2O[C@H](CO)[C@@H](O)C2O)c2cc(Cl)c(Cl)cc12 (single isomer, unassigned) | 32 |
| COC(=O)OC[C@H]1OC(n2c(Cl)c(C=O)c3cc(Cl)c(Cl)cc32)C(O)[C@@H]1O (single isomer, unassigned) | 32 |
| CCC(=O)OC[C@H]1OC(n2c(Cl)c(C=O)c3cc(Cl)c(Cl)cc32)C(O)[C@@H]1O (single isomer, unassigned) | 32 |
| Nc1nc2c(ncn2COC(CO)CO)c(=O)[nH]1 [GANCICLOVIR] | > 100 |
